We go through 5 compounds from ChEMBL document CHEMBL3994637, “Broad spectrum anti-infective properties of benzisothiazolones and the parallels in their anti-bacterial and anti-fungal effects” (Bioorg Med Chem Lett, 2017).

Converted amounts (≈) assume the structure as drawn. Bounds are passed on as bounds.

One series deals with Plasmodium falciparum. The series can be described thus: Antimalarial activity against chloroquine-sensitive Plasmodium falciparum 3D7 after 72 hrs by SYBR Green-1 staining based fluorescence assay. It is filed as functional. As to conditions: 3D7, 72 h.
A further series has as its system Candida albicans. Nature of the series: Anti-fungal activity against Candida albicans after 48 hrs by broth microdilution method. It is filed as functional. On the technique in general: Dilution methods test growth across graded concentrations, often in twofold steps.
Series [1] is described as follows: Selectivity index, ratio of CC50 for monkey Vero C1008 cells to IC50 for chloroquine-sensitive Plasmodium falciparum 3D7. Particulars: read-out: Ratio CC50/IC50. Type of series: toxicity.
The test system of another series is Escherichia coli. The series can be described thus: Antibacterial activity against Escherichia coli ATCC 9637 by broth microdilution method. Particulars: W. It is filed as functional. The procedure, abridged: (§1)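 Bacteria were tested by the NCCLS method in Mueller Hinton broth, with gentamicin and norfloxacin as reference drugs.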
The subject of series [2] is Staphylococcus aureus. The series can be described thus: Antibacterial activity against gentamicin-resistant Staphylococcus aureus ATCC 33592 by broth microdilution method. It is filed as functional.
For series [3], the system named is Trichophyton mentagrophytes. Nature of the series: Anti-fungal activity against Trichophyton mentagrophytes after 48 hrs by broth microdilution method. Type of series: functional.
Series [4] concerns Staphylococcus aureus. The series can be described thus: Antibacterial activity against Staphylococcus aureus ATCC 29213 by broth microdilution method. It is filed as functional.
Another series concerns Cryptococcus neoformans. Nature of the series: Anti-fungal activity against Cryptococcus neoformans after 48 hrs by broth microdilution method. It is filed as functional.
A further series concerns Aspergillus fumigatus. The series can be described thus: Anti-fungal activity against Aspergillus fumigatus after 48 hrs by broth microdilution method. It is filed as functional.
A further series concerns Pseudomonas aeruginosa. The series can be described thus: Antibacterial activity against Pseudomonas aeruginosa ATCC BAA-427 by broth microdilution method. It is filed as functional. A digest of the protocol: as §1
The subject of a further series is Sporothrix schenckii. Nature of the series: Anti-fungal activity against Sporothrix schenckii after 48 hrs by broth microdilution method. Type of series: functional.
Series [5] relates to Staphylococcus aureus. Nature of the series: Antibacterial activity against Staphylococcus aureus ATCC 25923 by broth microdilution method. Type of series: functional.
The next series relates to Klebsiella pneumoniae. The series can be described thus: Antibacterial activity against Klebsiella pneumoniae ATCC 27736 by broth microdilution method. Type of series: functional. The procedure, abridged: as §1
The subject of series [6] is Staphylococcus aureus. The series can be described thus: Antibacterial activity against methicillin-resistant Staphylococcus aureus ATCC 700699 by broth microdilution method. Type of series: functional. As to conditions: Mu50.
The test system of the next series is Candida parapsilosis. The series can be described thus: Anti-fungal activity against Candida parapsilosis ATCC 22019 after 48 hrs by broth microdilution method. It is filed as functional. Particulars: Lodderomyces parapsilosis, ATCC 22019, 48 h.
Series [7] is described as follows: Cytotoxicity against monkey Vero C1008 cells after 72 hrs by MTT assay. It is filed as cell-based. As to conditions: chlorocebus sabaeus.

As a reminder, the IC50 is the concentration that gives 50% inhibition. As usually defined, the MIC is the least concentration at which growth counts as inhibited. The CC50 is the concentration giving 50% cytotoxicity. In turn, `O=c1c2ccccc2sn1-c1cccc2ccccc12` gave a half-maximal inhibitory concentration (IC50) in the series on Plasmodium falciparum of 2.64 µM. Besides, the minimal inhibitory concentration (MIC) was 25 µg/mL (≈ 90.1 µM) against Candida albicans; greater than 50 µg/mL with Escherichia coli; 6.25 µg/mL (≈ 22.5 µM) in the series on Staphylococcus aureus [2]; 12.5 µg/mL (≈ 45.1 µM) in series [3]; 6.25 µg/mL (≈ 22.5 µM) with Staphylococcus aureus [4]; 25 µg/mL (≈ 90.1 µM) in the series with Cryptococcus neoformans. The MIC was 50 µg/mL (≈ 180 µM) against Aspergillus fumigatus; greater than 50 µg/mL with Pseudomonas aeruginosa; 12.5 µg/mL (≈ 45.1 µM) against Sporothrix schenckii; 3.12 µg/mL (≈ 11.2 µM) against Staphylococcus aureus [5]; greater than 50 µg/mL in the series with Klebsiella pneumoniae; 3.12 µg/mL (≈ 11.2 µM) against Staphylococcus aureus [6]. This compound displayed an MIC against Candida parapsilosis of 25 µg/mL (≈ 90.1 µM). Also, in series [1], the selectivity ratio was found to be 34.4. Also, in series [7], the CC50 at 72 h was 90.8 µM.
Take `Cc1ccc(-n2sc3ccccc3c2=O)cc1`: the 50% inhibitory concentration (IC50) was 1.66 µM in the series on Plasmodium falciparum; 1.3 µg/mL (≈ 5.39 µM) in the series on Candida albicans; greater than 50 µg/mL in the series with Escherichia coli; 0.6 µg/mL (≈ 2.49 µM) in the series with Staphylococcus aureus [4]; 1.2 µg/mL (≈ 4.97 µM) in the series with Cryptococcus neoformans; 4.1 µg/mL (≈ 17 µM) in the series with Aspergillus fumigatus. Also, the IC50 is greater than 50 µg/mL in the series on Pseudomonas aeruginosa; 0.9 µg/mL (≈ 3.73 µM) with Sporothrix schenckii; 0.6 µg/mL (≈ 2.49 µM) in the series with Staphylococcus aureus [5]; greater than 50 µg/mL with Klebsiella pneumoniae; 0.4 µg/mL (≈ 1.66 µM) in the series on Candida parapsilosis. The MIC against Candida albicans was 2.4 µg/mL (≈ 9.95 µM); against Escherichia coli, greater than 50 µg/mL; in series [3], 1.7 µg/mL (≈ 7.04 µM); in the series with Staphylococcus aureus [4], 1 µg/mL (≈ 4.14 µM); against Cryptococcus neoformans, 1.5 µg/mL (≈ 6.22 µM); in the series with Aspergillus fumigatus it was 13.3 µg/mL (≈ 55.1 µM). The MIC is greater than 50 µg/mL against Pseudomonas aeruginosa; 1 µg/mL (≈ 4.14 µM) in the series with Sporothrix schenckii; 1.07 µg/mL (≈ 4.43 µM) with Staphylococcus aureus [5]; greater than 50 µg/mL with Klebsiella pneumoniae; 0.75 µg/mL (≈ 3.11 µM) in the series on Staphylococcus aureus [6]; 0.6 µg/mL (≈ 2.49 µM) against Candida parapsilosis. Further, the selectivity ratio in series [1] came out at 12. Half-maximal cytotoxicity in series [7] (CC50 at 72 h) was put at 19.9 µM.
In the series with Plasmodium falciparum, `O=c1c2ccccc2sn1-c1ccc(F)cc1` registered an IC50 of 0.97 µM. Also, the minimum inhibitory concentration (MIC) was 12.5 µg/mL (≈ 51 µM) with Candida albicans; greater than 50 µg/mL in the series on Escherichia coli; 3.12 µg/mL (≈ 12.7 µM) against Staphylococcus aureus [2]; 12.5 µg/mL (≈ 51 µM) in series [3]; 3.12 µg/mL (≈ 12.7 µM) in the series with Staphylococcus aureus [4]; 12.5 µg/mL (≈ 51 µM) with Cryptococcus neoformans. The minimum inhibitory concentration (MIC) in the series with Aspergillus fumigatus is 25 µg/mL (≈ 102 µM); with Pseudomonas aeruginosa, greater than 50 µg/mL; in the series on Sporothrix schenckii it was 12.5 µg/mL (≈ 51 µM); against Staphylococcus aureus [5], 6.25 µg/mL (≈ 25.5 µM); with Klebsiella pneumoniae, greater than 50 µg/mL; in the series on Staphylococcus aureus [6] it was 3.12 µg/mL (≈ 12.7 µM). The minimum inhibitory concentration (MIC) in the series with Candida parapsilosis amounted to 12.5 µg/mL (≈ 51 µM). Besides, the selectivity ratio in [1] is 84.4. The cytotoxic concentration (CC50) at 72 h in series [7] was 85.4 µM.
In the series on Plasmodium falciparum, `O=c1c2ccccc2sn1-c1ccc(Cl)cc1` registered a 50% inhibitory concentration (IC50) of 0.92 µM. Besides, the MIC against Candida albicans is 12.5 µg/mL (≈ 47.8 µM); with Escherichia coli, greater than 50 µg/mL; against Staphylococcus aureus [2], 6.26 µg/mL (≈ 23.9 µM); in series [3] it was 12.5 µg/mL (≈ 47.8 µM); in the series with Staphylococcus aureus [4], 6.25 µg/mL (≈ 23.9 µM); against Cryptococcus neoformans, 12.5 µg/mL (≈ 47.8 µM). The minimal inhibitory concentration (MIC) with Aspergillus fumigatus is 25 µg/mL (≈ 95.5 µM); in the series on Pseudomonas aeruginosa, greater than 50 µg/mL; with Sporothrix schenckii, 12.5 µg/mL (≈ 47.8 µM); with Staphylococcus aureus [5] it was 6.25 µg/mL (≈ 23.9 µM); with Klebsiella pneumoniae, greater than 50 µg/mL; in the series on Staphylococcus aureus [6], 3.12 µg/mL (≈ 11.9 µM). Moreover, the MIC in the series on Candida parapsilosis was 12.5 µg/mL (≈ 47.8 µM). Also, the selectivity ratio in series [1] was 70.8. In series [7], this compound registered a CC50 at 72 h of 71.7 µM.
Take `O=c1c2ccccc2sn1-c1ccccc1`: the concentration for half-maximal inhibition (IC50) with Plasmodium falciparum was 0.74 µM; in the series on Candida albicans, 2.9 µg/mL (≈ 12.8 µM); in the series on Escherichia coli it was greater than 50 µg/mL; in [3], 0.7 µg/mL (≈ 3.08 µM); in the series on Staphylococcus aureus [4], 1.6 µg/mL (≈ 7.04 µM); in the series with Cryptococcus neoformans, 0.9 µg/mL (≈ 3.96 µM). Besides, the IC50 with Aspergillus fumigatus is 6.1 µg/mL (≈ 26.8 µM); with Pseudomonas aeruginosa it was greater than 50 µg/mL; in the series with Sporothrix schenckii it was 0.6 µg/mL (≈ 2.64 µM); in the series on Staphylococcus aureus [5], 1.1 µg/mL (≈ 4.84 µM); in the series on Klebsiella pneumoniae, greater than 50 µg/mL; with Candida parapsilosis, 0.7 µg/mL (≈ 3.08 µM). Further, the MIC with Candida albicans was 3.02 µg/mL (≈ 13.3 µM); with Escherichia coli it was greater than 50 µg/mL; in [3], 0.8 µg/mL (≈ 3.52 µM); against Staphylococcus aureus [4] it was 2.1 µg/mL (≈ 9.24 µM); against Cryptococcus neoformans it was 1.21 µg/mL (≈ 5.32 µM); in the series on Aspergillus fumigatus, 6.4 µg/mL (≈ 28.2 µM). For the same compound, the minimum inhibitory concentration (MIC) in the series with Pseudomonas aeruginosa is greater than 50 µg/mL; in the series with Sporothrix schenckii, 1.7 µg/mL (≈ 7.48 µM); in the series on Staphylococcus aureus [5] it was 1.6 µg/mL (≈ 7.04 µM); with Klebsiella pneumoniae it was greater than 50 µg/mL; with Staphylococcus aureus [6], 0.77 µg/mL (≈ 3.39 µM); in the series with Candida parapsilosis, 0.8 µg/mL (≈ 3.52 µM). Moreover, in [1], the selectivity ratio was found to be 26.3. This compound showed a cytotoxic concentration (CC50) at 72 h in series [7] of 19.4 µM.
